What all share (assay type): functional, organism-based
The test system of assay [1] is Trypanosoma brucei brucei. The assay can be described thus: Antitrypanosomal activity against Trypanosoma brucei brucei Lab110 EATRO after 48 hrs. Summed up: (§1)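 Bloodstream-form trypanosomes were cultured in modified IMDM with 20% horse serum at 37 °C, in 24-well plates inoculated with 10^5 trypanosomes per well. Half the well volume was changed daily. Compounds were dissolved in DMSO, with a final DMSO concentration of at most 0.3%, and tested in duplicate at final concentrations of 0.1–100 µg/mL. Parasites were Coulter-counted at 48 h, and IC50 values were taken from semi-log plots. Each assay was run at least twice.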

Assay [2] concerns Trypanosoma brucei rhodesiense. The assay can be described thus: Antitrypanosomal activity against Trypanosoma brucei rhodesiense KETRI 243 isolate after 48 hrs. Summed up:
as §1

Assay [3] deals with Trypanosoma brucei rhodesiense. The assay can be described thus: Antitrypanosomal activity against Trypanosoma brucei rhodesiense KETRI 243 As 10-3 isolate after 48 hrs. In a few lines:
as §1

The structures appear in SMILES notation. Values after ≈ are worked out from the molar mass of the structure shown. Some results are limits rather than exact numbers.

Take `N=C(N)c1ccc(OCCCCCOc2ccc(C(=N)N)cc2)cc1` [PENTAMIDINE]: the IC50 is 0.0006 µg/mL (≈ 0.00176 µM) in assay [1], 0.0005 µg/mL (≈ 0.00147 µM) in assay [2] and 0.004 µg/mL (≈ 0.0117 µM) in assay [3].
For `COc1cc(/C=C/C(O)=C/C(=O)CCc2ccc(O)c(OC)c2)ccc1O` [LETESTUIANIN B] the same measures were 67 µg/mL (≈ 181 µM), greater than 100 µg/mL and greater than 100 µg/mL.
For `Nc1nc(N)nc(Nc2ccc([As]3SCC(CO)S3)cc2)n1` (stereo unspecified) [MELARSOPROL] the same measures were 0.002 µg/mL, 0.0005 µg/mL and 0.005 µg/mL.
Regarding `O=C(CCc1ccc(O)cc1)CC(=O)CCc1ccc(O)cc1` [LETESTUIANIN C], the IC50 in assay [1] was 1.4 µg/mL (≈ 4.48 µM); in assay [2], 2.3 µg/mL (≈ 7.36 µM); in assay [3] it was 2.6 µg/mL (≈ 8.32 µM).
Turning to `COc1cc(CCC(=O)/C=C(O)/C=C/c2ccc(O)cc2)ccc1O` [LETESTUIANIN A], the IC50 in assay [1] is greater than 100 µg/mL.
In the case of `O=C(/C=C(O)/C=C/c1ccc(O)cc1)CCc1ccc(O)cc1`, the values for the IC50 in assay [1], in assay [2] and in assay [3] were 2.6 µg/mL (≈ 8.38 µM), 2.8 µg/mL (≈ 9.02 µM) and 1.3 µg/mL (≈ 4.19 µM), respectively.

The values are drawn from ChEMBL document CHEMBL1150674, “Trypanocidal diarylheptanoids from Aframomum letestuianum” (J Nat Prod, 2003).
